Measured values from ChEMBL document CHEMBL2010803, “Novel NSAID 1-acyl-4-cycloalkyl/arylsemicarbazides and 1-acyl-5-benzyloxy/hydroxy carbamoylcarbazides as potential anticancer agents and antioxidants” (Eur J Med Chem, 2012).
Calls of active or inactive are those of the source. The calls are words filed in the database; no cut-off is given here.

Experiments:
[1] = test system: CCRF-CEM; test: Cytostatic activity against human CEM cells after 3 days by coulter counter analysis; assay type: functional, cell-based; details: 72 h
Procedure, shortened: (§1)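 300,000–500,000 cells/ml mixed 1:1 with compound dilutions and incubated at 37 °C for 2 days (L1210) or 3 days (CEM, HeLa). Cell number counted with a Coulter counter; HeLa trypsinized before counting.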

[2] = Antioxidant activity assessed as inhibition of AAPH-induced linoleic acid lipid peroxidation by measuring conjugated diene hydroperoxide level; assay type: functional; design: concentration or dose not given beside the values; details: dose or concentration not given here
Procedure, shortened: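 Linoleic acid sodium salt (10 μL of 16 mM) in 0.05 M phosphate buffer pH 7.4 at 37 °C. Oxidation started under air with 50 μL of 40 mM AAPH. Conjugated diene hydroperoxide formation followed as absorbance rise at 234 nm; control contains the same DMSO level. At least triplicate.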

[3] = test system: HeLa; test: Cytostatic activity against human HeLa cells after 3 days by coulter counter analysis; assay type: functional, cell-based; details: 72 h; procedure, shortened: as §1
[4] = test system: Radical scavenging activity; test: Antioxidant activity assessed as DPPH free radical scavenging activity at 100 uM after 20 mins by spectrophotometric analysis; assay type: functional
Procedure, shortened: (§2)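 0.05 mM DPPH in absolute ethanol mixed with an equal volume of compound in DMSO (final 100 μM). Shaken and left 20 or 60 min, then absorbance read at 517 nm and percent activity calculated. Three replicates, averaged.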

[5] = test system: Human respirovirus 3; test: Antiviral activity against Parainfluenza virus 3 infected in african green monkey Vero cells assessed as inhibition of virus-induced cytopathic effect at 0.32 to 100 uM; assay type: functional, organism-based
Procedure, shortened: (§3)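 Confluent cell cultures were infected with 100 CCID50 of virus in the presence of test compound at 100, 40, 8, 1.6 and 0.32 μM. Cytopathic effect was scored once it was complete in untreated infected controls.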

[6] = test system: Vaccinia virus; test: Antiviral activity against Vaccinia virus infected in human lung fibroblast assessed as inhibition of virus-induced cytopathic effect at 0.32 to 100 uM; assay type: functional, organism-based; details: Orthopoxvirus vaccinia
[7] = test system: Human immunodeficiency virus 2; test: Antiviral activity against HIV2 ROD infected in human CEM cells assessed as inhibition of virus-induced CEM giant cell formation at 0.32 to 100 uM after 4 days; assay type: functional, organism-based; details: ISOLATE ROD, CCRF-CEM
Procedure, shortened: (§4)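 CEM cells (~3 × 10^5 cells/cm³) exposed to 100 CCID50/ml of virus and seeded into wells holding compound dilutions. Incubated 4 days at 37 °C, then giant cell formation examined microscopically.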

[8] = test system: Influenza A virus; test: Antiviral activity against Influenza A virus H1N1 infected in MDCK cells assessed as inhibition of virus-induced cytopathic effect at 0.32 to 100 uM; assay type: functional, organism-based
Procedure, shortened: (§5)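 Confluent MDCK monolayers were infected in the presence of the compound at 100, 40, 8, 1.6 and 0.32 μM. Viral cytopathicity was scored once it was complete in untreated infected control cultures.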

[9] = test system: Human alphaherpesvirus 1; test: Antiviral activity against HSV1 KOS infected in human lung fibroblast assessed as inhibition of virus-induced cytopathic effect at 0.32 to 100 uM; assay type: functional, organism-based; procedure, shortened: as §3
[10] = test system: Sindbis virus; test: Antiviral activity against Sindbis virus infected in african green monkey Vero cells assessed as inhibition of virus-induced cytopathic effect at 0.32 to 100 uM; assay type: functional, organism-based; procedure, shortened: as §3
[11] = test system: Vesicular stomatitis virus; test: Antiviral activity against Vesicular stomatitis virus infected in human cervix carcinoma cells assessed as inhibition of virus-induced cytopathic effect at 0.32 to 100 uM; assay type: functional, organism-based
Procedure, shortened: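 Confluent human cervix carcinoma (HeLa) cultures received 100 CCID50 of VSV together with the compound at 100, 40, 8, 1.6 or 0.32 μM. Cytopathicity was read at the point of full CPE in infected, untreated control wells.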

[12] = test system: Mammalian orthoreovirus 1; test: Antiviral activity against Reovirus-1 infected in african green monkey Vero cells assessed as inhibition of virus-induced cytopathic effect at 0.32 to 100 uM; assay type: functional, organism-based; procedure, shortened: as §3
[13] = test system: Respiratory syncytial virus; test: Antiviral activity against RSV infected in human cervix carcinoma cells assessed as inhibition of virus-induced cytopathic effect at 0.32 to 100 uM; assay type: functional, organism-based; procedure, shortened: as §3
[14] = test system: MCF7; test: Cytostatic activity against human MCF7 cells after 72 hrs by MTT assay; assay type: functional, cell-based; details: MCF7, 72 h
Procedure, shortened: (§6)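 Monolayers in DMEM with 10% FBS, 2 mM L-glutamine and penicillin/streptomycin, 37 °C, 5% CO2. Seeded at 1–3 × 10^4 cells/ml, then compound added in tenfold dilutions (10⁻⁸–10⁻⁴ M) for 72 h. MTT read at 570 nm; percent growth taken against time-zero and untreated controls. IC50 by linear regression; quadruplicate, at least two experiments.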

[15] = test system: NCI-H460; test: Cytostatic activity against human NCI-H460 cells after 72 hrs by MTT assay; assay type: functional, cell-based; details: NCI-H460, 72 h; procedure, shortened: as §6
[16] = test system: Felid alphaherpesvirus 1; test: Antiviral activity against Feline herpesvirus infected in feline CRFK cells assessed as inhibition of virus-induced cytopathic effect at 0.32 to 100 uM; assay type: functional, organism-based; procedure, shortened: as §3
[17] = test system: Radical scavenging activity; test: Antioxidant activity assessed as DPPH free radical scavenging activity at 100 uM after 60 mins by spectrophotometric analysis; assay type: functional; procedure, shortened: as §2
[18] = test system: Human alphaherpesvirus 2; test: Antiviral activity against HSV2 G infected in human lung fibroblast assessed as inhibition of virus-induced cytopathic effect at 0.32 to 100 uM; assay type: functional, organism-based; details: strain G; procedure, shortened: as §3
[19] = test system: HCT-116; test: Cytostatic activity against human HCT116 cells after 72 hrs by MTT assay; assay type: functional, cell-based; details: HCT-116, 72 h; procedure, shortened: as §6
[20] = test system: L1210; test: Cytostatic activity against mouse L1210 cells after 2 days by coulter counter analysis; assay type: functional, cell-based; details: L1210, 48 h; procedure, shortened: as §1
[21] = test system: Influenza A virus; test: Antiviral activity against Influenza A virus H3N2 infected in MDCK cells assessed as inhibition of virus-induced cytopathic effect at 0.32 to 100 uM; assay type: functional, organism-based; procedure, shortened: as §5
[22] = test system: Coxsackievirus B4; test: Antiviral activity against Coxsackievirus B4 infected in african green monkey Vero cells assessed as inhibition of virus-induced cytopathic effect at 0.32 to 100 uM; assay type: functional, organism-based; procedure, shortened: as §3
[23] = test system: Human immunodeficiency virus 1; test: Antiviral activity against HIV1 3B infected in human CEM cells assessed as inhibition of virus-induced CEM giant cell formation at 0.32 to 100 uM after 4 days; assay type: functional, organism-based; details: CCRF-CEM; procedure, shortened: as §4
[24] = test system: Punta Toro virus; test: Antiviral activity against Punta Toro virus infected in african green monkey Vero cells assessed as inhibition of virus-induced cytopathic effect at 0.32 to 100 uM; assay type: functional, organism-based; procedure, shortened: as §3
[25] = test system: Feline coronavirus; test: Antiviral activity against Feline coronavirus infected in feline CRFK cells assessed as inhibition of virus-induced cytopathic effect at 0.32 to 100 uM; assay type: functional, organism-based; procedure, shortened: as §3
[26] = test system: Influenza B virus; test: Antiviral activity against Influenza B virus infected in MDCK cells assessed as inhibition of virus-induced cytopathic effect at 0.32 to 100 uM; assay type: functional, organism-based; procedure, shortened: as §5
[27] = test system: Vesicular stomatitis virus; test: Antiviral activity against VSV infected in human lung fibroblast assessed as inhibition of virus-induced cytopathic effect at 0.32 to 100 uM; assay type: functional, organism-based
[28] = test system: Glycine max; test: Inhibition of soybean LOX assessed as conversion of sodium linoleate to 13- hydroperoxylinoleic acid at 100 uM
[29] = test system: Coxsackievirus B4; test: Antiviral activity against Coxsackievirus B4 infected in human cervix carcinoma cells assessed as inhibition of virus-induced cytopathic effect at 0.32 to 100 uM; assay type: functional, organism-based; procedure, shortened: as §3

## CC(C)Cc1ccc(C(C)C(=O)NNC(=O)NOCc2ccccc2)cc1 (configuration not stated)
[1]
  IC50: ≥ 250 µM
[2]
  inhibition: 100%
[3]
  IC50: 178 µM
[4]
  Activity: inactive
[5]
  inhibition: inactive
[6]
  inhibition: inactive
[7]
  inhibition: inactive
[8]
  inhibition: inactive
[9]
  inhibition: inactive
[10]
  inhibition: inactive
[11]
  inhibition: inactive
[12]
  inhibition: inactive
[13]
  inhibition: inactive
[14]
  IC50: 50 µM
[15]
  IC50: > 100 µM
[16]
  inhibition: inactive
[17]
  Activity: inactive
[18]
  inhibition: inactive
[19]
  IC50: 76 µM
[20]
  IC50: 192 µM
[21]
  inhibition: inactive
[22]
  inhibition: inactive
[23]
  inhibition: inactive
[24]
  inhibition: inactive
[25]
  inhibition: inactive
[26]
  inhibition: inactive
[27]
  inhibition: inactive
[28]
  inhibition: inactive
[29]
  inhibition: inactive

## CC(C(=O)NN)c1cccc(Oc2ccccc2)c1 (configuration not stated)
[1]
  IC50: 154 µM
[2]
  inhibition: 10%
[3]
  IC50: 120 µM
[4]
  Activity: inactive
[5]
  inhibition: inactive
[6]
  inhibition: inactive
[7]
  inhibition: inactive
[8]
  inhibition: inactive
[9]
  inhibition: inactive
[10]
  inhibition: inactive
[11]
  inhibition: inactive
[12]
  inhibition: inactive
[13]
  inhibition: inactive
[14]
  IC50: > 100 µM
[15]
  IC50: > 100 µM
[16]
  inhibition: inactive
[17]
  Activity: 1%
[18]
  inhibition: inactive
[19]
  IC50: > 100 µM
[20]
  IC50: 212 µM
[21]
  inhibition: inactive
[22]
  inhibition: inactive
[23]
  inhibition: inactive
[24]
  inhibition: inactive
[25]
  inhibition: inactive
[26]
  inhibition: inactive
[27]
  inhibition: inactive
[28]
  inhibition: 3%
[29]
  inhibition: inactive

## CC(C)Cc1ccc(C(C)C(=O)NNC(=O)NNC(=O)NO)cc1 (configuration not stated)
[1]
  IC50: > 250 µM
[2]
  inhibition: 15%
[3]
  IC50: > 250 µM
[4]
  Activity: 24%
[5]
  inhibition: inactive
[6]
  inhibition: inactive
[7]
  inhibition: inactive
[8]
  inhibition: inactive
[9]
  inhibition: inactive
[10]
  inhibition: inactive
[11]
  inhibition: inactive
[12]
  inhibition: inactive
[13]
  inhibition: inactive
[14]
  IC50: > 100 µM
[15]
  IC50: > 100 µM
[16]
  inhibition: inactive
[17]
  Activity: 46%
[18]
  inhibition: inactive
[19]
  IC50: > 100 µM
[20]
  IC50: > 250 µM
[21]
  inhibition: inactive
[22]
  inhibition: inactive
[23]
  inhibition: inactive
[24]
  inhibition: inactive
[25]
  inhibition: inactive
[26]
  inhibition: inactive
[27]
  inhibition: inactive
[28]
  inhibition: inactive
[29]
  inhibition: inactive
